In ChEMBL document CHEMBL1131304, “Epidoxoform: a hydrolytically more stable anthracycline-formaldehyde conjugate toxic to resistant tumor cells” (J Med Chem, 1998):

Experiments:
[1] = Compound was evaluated for its half life at 25 degree Centigrade
[2] = Compound was evaluated for its half life at 37 degree Centigrade.
MCF7 [3] = test: (§1) Compound was tested for its toxicity against doxorubicin resistant human breast cancer cells (MCF-7/ADR).; type: functional, cell-based
In short: (§2)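 MCF-7 and MCF-7/ADR cells were grown at 37 °C in 5% CO2 in phenol red-free RPMI 1640 with 10% FBS, 2 mM L-glutamine, 25 mM HEPES and penicillin/streptomycin. MCF-7/ADR medium also held 5 μM doxorubicin. Cells were exposed to drug for 3 h in RPMI 1640/10% FBS/1% DMSO, then stained by crystal violet. IC50 was given as nmolar equiv/L.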

MCF7 [4] = test: Compound was tested for its toxicity against human breast cancer cells(MCF-7); type: functional, cell-based; in short: as §2
NCI/ADR-RES = test: as §1; type: functional, cell-based; in short: as §2

Compound	half-life [1] [min]	half-life [2] [min]	IC50 (MCF7 [3]) [nM equiv l-1]	IC50 (MCF7 [4]) [nM equiv l-1]	IC50 (NCI/ADR-RES) [nM equiv l-1]
COc1cccc2c1C(=O)c1c(O)c3c(c(O)c1C2=O)C[C@@](O)(C(=O)CO)C[C@@H]3O[C@@H]1C[C@@H](N)[C@H](O)[C@@H](C)O1	35	15			
COc1cccc2c1C(=O)c1c(O)c3c(c(O)c1C2=O)C[C@@](O)(C(C)=O)C[C@@H]3OC1CC2C(OCN2CN2COC3C(C)OC(O[C@H]4C[C@](O)(C(C)=O)Cc5c(O)c6c(c(O)c54)C(=O)c4c(OC)cccc4C6=O)CC32)C(C)O1 (some centres undefined) [DAUNOFORM]			10	8	
COc1cccc2c1C(=O)c1c(O)c3c(c(O)c1C2=O)C[C@@](O)(C(C)=O)C[C@@H]3O[C@H]1C[C@H](N)[C@H](O)[C@H](C)O1 [DAUNORUBICIN]				60	2000
COc1cccc2c1C(=O)c1c(O)c3c(c(O)c1C2=O)C[C@@](O)(C(=O)CO)C[C@@H]3OC1CC2C(OCN2CN2COC3C(C)OC(O[C@H]4C[C@](O)(C(=O)CO)Cc5c(O)c6c(c(O)c54)C(=O)c4c(OC)cccc4C6=O)CC32)C(C)O1 (some centres undefined) [DOXOFORM]				2	1
COc1cccc2c1C(=O)c1c(O)c3c(c(O)c1C2=O)C[C@@](O)(C(=O)CO)C[C@@H]3O[C@H]1C[C@H](N)[C@H](O)[C@H](C)O1 [DOXORUBICIN]				300	10000
COc1cccc2c1C(=O)c1c(O)c3c(c(O)c1C2=O)C[C@@](O)(C(=O)CO)C[C@@H]3O[C@H]1C[C@H]2C(OCN3CN2CO[C@H]2[C@@H](C)O[C@@H](O[C@H]4C[C@](O)(C(=O)CO)Cc5c(O)c6c(c(O)c54)C(=O)c4c(OC)cccc4C6=O)C[C@@H]23)[C@H](C)O1 (some centres undefined) [EPIDOXOFORM]				65	70
COc1cccc2c1C(=O)c1c(O)c3c(c(O)c1C2=O)C[C@@](O)(C(=O)CO)C[C@@H]3O[C@H]1C[C@H](N)[C@@H](O)[C@H](C)O1 [EPIRUBICIN]				200	> 10000
